According to ChEMBL document CHEMBL3286245, “Synthesis and antitumor activity of pyrido [2,3-d]pyrimidine and pyrido[2,3-d] [1,2,4]triazolo[4,3-a]pyrimidine derivatives that induce apoptosis through G1 cell-cycle arrest” (Eur J Med Chem, 2014):
The source made the active and inactive calls. No cut-off for these calls is given here.

What was measured:
A549 [1] = test: Cytotoxicity against human A549 cells after 48 hrs by sulforhodamine B assay; format: functional, cell-based; details: A549, 48 h
In short: (§1)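 Exponentially growing cells harvested with 0.25% trypsin-EDTA, seeded at 1000–2000 cells/well in supplemented DMEM, left 24 h, then exposed 48 h to a concentration series; 5-fluorouracil as reference. Fixed with 10% TCA 1 h at 4 °C, stained 10 min with 0.4% SRB in 1% acetic acid, dye solubilized in Tris-HCl, OD read at 564 nm. IC50 from Boltzmann sigmoidal nonlinear fit; means of at least three experiments.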

PC-3 [2] = test: Cytotoxicity against human PC3 cells after 48 hrs by sulforhodamine B assay; format: functional, cell-based; details: PC-3, 48 h; in short: as §1
PC-3 [3] = test: Induction of apoptosis in human PC3 cells assessed as condensed and fragmented chromatin at IC50 after 24 hrs by acridine orange/ethidium bromide staining-based fluorescence microscopic analysis; format: functional, cell-based
PC-3 [4] = test: Induction of apoptosis in human PC3 cells assessed as condensed and fragmented chromatin at IC50 after 48 hrs by acridine orange/ethidium bromide staining-based fluorescence microscopic analysis; format: functional, cell-based
PC-3 [5] = test: Induction of apoptosis in human PC3 cells assessed as increase in caspase-3 level at IC50 uM after 48 hrs by sandwich enzyme immunoassay relative to control; format: functional
HepG2 = test: Cytotoxicity against human HepG2 cells after 48 hrs by sulforhodamine B assay; format: functional, cell-based; details: HepG2, 48 h; in short: as §1
PC-3 [6] = test: Cell cycle arrest in human PC3 cells assessed as accumulation at G0/G1 phase at IC50 after 24 hrs by propidium iodide staining-based flow cytometric analysis; format: functional
MCF7 = test: Cytotoxicity against human MCF7 cells after 48 hrs by sulforhodamine B assay; format: functional, cell-based; details: MCF7, 48 h; in short: as §1
[7] = biological target: Cyclin-dependent kinase 4/cyclin D1 (Homo sapiens) (UniProt P11802+P24385); test: Inhibition of CDK4/cyclin D1 (unknown origin) at 10 uM after 20 to 30 mins by scintillation counting analysis relative to control; format: protein-complex assay
[8] = biological target: T1, CDK6/cyclin D1 (Homo sapiens) (UniProt P24385+Q00534); test: Inhibition of CDK6/cyclin D1 (unknown origin) at 1 uM after 20 to 30 mins by scintillation counting analysis relative to control; format: protein-complex assay
PC-3 [9] = test: Cell cycle arrest in human PC3 cells assessed as increase in accumulation at pre-G phase at IC50 after 48 hrs by propidium iodide staining-based flow cytometric analysis; format: functional
PC-3 [10] = test: Cell cycle arrest in human PC3 cells assessed as reduction in accumulation at G2/M phase at IC50 after 24 hrs by propidium iodide staining-based flow cytometric analysis; format: functional
PC-3 [11] = test: Upregulation of p21 protein level in human PC3 cells at IC50 after 48 hrs by Western blotting analysis relative to control; format: functional
A549 [12] = test: Ratio of 5-fluorouracil IC50 to compound IC50 for human A549 cells; format: functional
PC-3 [13] = test: Upregulation of p21 protein level in human PC3 cells at IC50 after 48 hrs by immunocytochemical analysis; format: functional, cell-based
[14] = biological target: T1, CDK6/cyclin D1 (Homo sapiens); test: Inhibition of CDK6/cyclin D1 (unknown origin) at 10 uM after 20 to 30 mins by scintillation counting analysis relative to control; format: protein-complex assay
PC-3 [15] = test: Cell cycle arrest in human PC3 cells assessed as reduction in accumulation at S phase at IC50 after 24 hrs by propidium iodide staining-based flow cytometric analysis; format: functional
PC-3 [16] = test: Induction of apoptosis in human PC3 cells assessed as increase in caspase-3 level at IC50 uM after 24 hrs by sandwich enzyme immunoassay relative to control; format: functional
PC-3 [17] = test: Induction of apoptosis in human PC3 cells assessed as wrinkled cells at IC50 after 24 hrs by acridine orange/ethidium bromide staining-based fluorescence microscopic analysis; format: functional, cell-based

## CCOC(=O)c1nn(-c2ccccc2)c2nc3nc(-c4cccs4)cc(-c4ccccc4)c3c(=O)n12
A549 [1]
  IC50: 26.6 µM
PC-3 [2]
  IC50: 33.6 µM

## CC(=O)c1nn(-c2ccccc2)c2nc3nc(-c4cccs4)cc(-c4ccccc4)c3c(=O)n12
A549 [1]
  IC50: 58.3 µM
PC-3 [2]
  IC50: 32.3 µM

## O=c1[nH]cc(F)c(=O)[nH]1 [FLUOROURACIL]
A549 [1]
  IC50: 4.21 µM
PC-3 [2]
  IC50: 12 µM

## CC(=O)c1nn(-c2ccc(Cl)cc2)c2nc3nc(-c4cccs4)cc(-c4ccccc4)c3c(=O)n12
A549 [1]
  IC50: 30.6 µM
PC-3 [2]
  IC50: 22.9 µM

## CCOC(=O)c1nn(-c2ccc(S(N)(=O)=O)cc2)c2nc3nc(-c4cccs4)cc(-c4ccccc4)c3c(=O)n12
A549 [1]
  IC50: 16.4 µM
PC-3 [2]
  IC50: 7.15 µM

## O=c1c2c(-c3ccccc3)cc(-c3cccs3)nc2nc2[nH]ncn12
A549 [1]
  IC50: 21.7 µM
PC-3 [2]
  IC50: 11.7 µM

## Nc1n[nH]c2nc3nc(-c4cccs4)cc(-c4ccccc4)c3c(=O)n12
A549 [1]
  IC50: 43.7 µM
PC-3 [2]
  IC50: 12.3 µM

## O=c1[nH][nH]c2nc3nc(-c4cccs4)cc(-c4ccccc4)c3c(=O)n12
A549 [1]
  IC50: 14.7 µM
PC-3 [2]
  IC50: 12.7 µM

## Cc1ccc(/C=N/Nc2nc3nc(-c4cccs4)cc(-c4ccccc4)c3c(=O)[nH]2)cc1
A549 [1]
  IC50: 56.6 µM
PC-3 [2]
  IC50: 0.63 µM

## CC(=O)c1nn(-c2ccc(S(N)(=O)=O)cc2)c2nc3nc(-c4cccs4)cc(-c4ccccc4)c3c(=O)n12
PC-3 [3]
  Activity: Active
PC-3 [4]
  Activity: Active
PC-3 [5]
  fold change (FC): 2
HepG2
  IC50: 56.6 µM
PC-3 [6]
  Activity: Active
MCF7
  IC50: 38 µM
[7]
  inhibition: 5%
[8]
  inhibition: 2%
PC-3 [9]
  Activity: Active
PC-3 [10]
  Activity: Active
PC-3 [11]
  fold change (FC): 1.7
A549 [1]
  IC50: 0.41 µM
A549 [12]
  Ratio IC50: 10
PC-3 [13]
  Activity: Active
[14]
  inhibition: 1%
PC-3 [15]
  Activity: Active
PC-3 [16]
  fold change (FC): 1.5
PC-3 [2]
  IC50: 0.36 µM
PC-3 [17]
  Activity: Active

## CC(=O)c1nn(-c2ccc(C)cc2)c2nc3nc(-c4cccs4)cc(-c4ccccc4)c3c(=O)n12
A549 [1]
  IC50: 19.3 µM
PC-3 [2]
  IC50: 16.9 µM

## O=c1[nH]c(N/N=C/c2ccc(F)cc2)nc2nc(-c3cccs3)cc(-c3ccccc3)c12
A549 [1]
  IC50: 3.36 µM
PC-3 [2]
  IC50: 1.54 µM

## O=c1[nH]c(N/N=C/c2ccc(Cl)cc2)nc2nc(-c3cccs3)cc(-c3ccccc3)c12
A549 [1]
  IC50: 40.8 µM
PC-3 [2]
  IC50: 23.8 µM

## COc1ccc(-n2nc(C(C)=O)n3c(=O)c4c(-c5ccccc5)cc(-c5cccs5)nc4nc23)cc1
A549 [1]
  IC50: 24.6 µM
PC-3 [2]
  IC50: 19.5 µM

## O=c1c2c(-c3ccccc3)cc(-c3cccs3)nc2nc2[nH][nH]c(=S)n12
A549 [1]
  IC50: 54.1 µM
PC-3 [2]
  IC50: 32.4 µM

## CCOC(=O)c1nn(-c2ccc(C)cc2)c2nc3nc(-c4cccs4)cc(-c4ccccc4)c3c(=O)n12
A549 [1]
  IC50: 37.8 µM
PC-3 [2]
  IC50: 33.3 µM

## CC(=O)c1nn(-c2ccc(F)cc2)c2nc3nc(-c4cccs4)cc(-c4ccccc4)c3c(=O)n12
A549 [1]
  IC50: 39.1 µM
PC-3 [2]
  IC50: 35.9 µM

## COc1ccc(/C=N/Nc2nc3nc(-c4cccs4)cc(-c4ccccc4)c3c(=O)[nH]2)cc1
A549 [1]
  IC50: 18.7 µM
PC-3 [2]
  IC50: 18.2 µM

## O=c1[nH]c(N/N=C/c2ccccc2)nc2nc(-c3cccs3)cc(-c3ccccc3)c12
A549 [1]
  IC50: 32.1 µM
PC-3 [2]
  IC50: 26.8 µM

## Cc1n[nH]c2nc3nc(-c4cccs4)cc(-c4ccccc4)c3c(=O)n12
A549 [1]
  IC50: 55.5 µM
PC-3 [2]
  IC50: 83.9 µM

## CCOC(=O)c1nn(-c2ccc(Cl)cc2)c2nc3nc(-c4cccs4)cc(-c4ccccc4)c3c(=O)n12
A549 [1]
  IC50: 72.6 µM
PC-3 [2]
  IC50: 37.4 µM
